This note sets out measurements from ChEMBL document CHEMBL4699498 (J Med Chem, 2020).

One test concerns CAPAN-1. Description: Antiproliferative activity against human CAPAN-1 cells assessed as cell growth inhibition incubated for 13 days by CCK-8 assay. The class given is functional, cell-based. The following applies: CAPAN-1, 312 h. Summed up: (§1)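 Cells were sub-cultured at least twice and seeded for 24 h before dosing. Compounds came from 10 mM DMSO stocks, given as 10 points of 3-fold serial dilution starting at 10-20 μM. Incubation was about 7 days (Capan-1 13 days) at 37 °C, 5% CO2. Read-out was CCK-8 absorbance at 450 nm, as % growth versus DMSO wells (duplicate wells). IC50 was fitted by nonlinear regression; three independent experiments.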

Another test relates to MDA-MB-436. Description: Antiproliferative activity against human MDA-MB-436 cells assessed as cell growth inhibition incubated for 7 days by CCK-8 assay. Format: functional, cell-based. To be noted: MDA-MB-436, 168 h. Summed up:
as §1
In general terms: Formazan colour is commonly taken as a measure of viable cells.

Test [1] concerns the target von Hippel-Lindau disease tumor suppressor/Poly [ADP-ribose] polymerase 1 (Homo sapiens) (UniProt P09874+P40337). The experiment in a line: Protac activity at VHL/PARP1 in human MDA-MB-436 cells assessed as reduction in PARP1 protein level at 1 uM incubated for 24 hrs by western blot analysis. The class given is cell-based. For orientation: A western blot detects proteins with antibodies after separation by electrophoresis.

The target of test [2] is Poly [ADP-ribose] polymerase 1 (Homo sapiens, UniProt P09874). Description: Inhibition of recombinant human C-terminal His-tagged PARP1 expressed in Sf9 insect cells preincubated for 20 mins in presence of activated DNA followed by […] addition and further incubated for 2 hrs by chemiluminescence assay.
Test [3] concerns the target T1, Protein cereblon/Poly [ADP-ribose] polymerase 1 (Homo sapiens, UniProt P09874+Q96SW2). Description: Protac activity at CRBN/PARP1 in human Capan1 cells assessed as induction of PARP1 degradation at 1 to 1000 nM incubated for 24 hrs by Western blot analysis. Format: cell-based. To be noted: CAPAN-1, dose nM 1-1000, time 24.0 hrs. The method, boiled down: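 Capan-1 cells were treated 24 h (1-1000 nM, or a wider dose range for DC50). Lysis was in RIPA buffer with protease inhibitors, and 20-30 μg protein was blotted. PARP1 was normalized to β-tubulin and to DMSO control, quantified by densitometry. DC50 came from two independent experiments.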

The target in test [4] is T1, Protein cereblon/Poly [ADP-ribose] polymerase 1. Description: Protac activity at CRBN/PARP1 in human MDA-MB-436 cells assessed as induction of PARP1 degradation at 1 to 1000 nM incubated for 24 hrs by Western blot analysis. The class given is cell-based. To be noted: dose nM 1-1000, time 24.0 hrs. Summed up: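 PARP1 immunoblot of MDA-MB-436 lysates after 24 h exposure at 1, 10, 100 and 1000 nM; RIPA lysis, 20-30 µg protein per lane, β-tubulin as loading control, band density normalized to DMSO control.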

The target is the same in test [5]. Description: Protac activity at CRBN/PARP1 in human MDA-MB-436 cells assessed as reduction in PARP1 protein level at 0.01 to 10 uM incubated for 12 hrs by western blot analysis. Format: cell-based. To be noted: dose microM 0.01-10, time 12.0 hrs. Summed up: (§2)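 MDA-MB-436 or SW620 cells dosed at 1, 10, 100, 1000 nM and 10 µM for 12 h; PARP1 assessed by western blot of RIPA lysates (20-30 µg protein), β-tubulin as loading control.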

Test [6] shares this target. The experiment in a line: Protac activity at CRBN/PARP1 in human SW620 cells assessed as reduction in PARP1 protein level at 0.01 to 10 uM incubated for 12 hrs by western blot analysis. Format: cell-based. The following applies: SW-620, dose microM 0.01-10, time 12.0 hrs. Summed up: as §2
Test [7] shares this target. Description: Protac activity at CRBN/PARP1 in human MDA-MB-436 cells assessed as induction of PARP1 degradation at 1 uM incubated for 24 hrs by Western blot analysis relative to control. The class given is cell-based. The method, boiled down: (§3)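 MDA-MB-436 cells (RPMI-1640, 10% FBS) seeded 24 h, then exposed to compound at 1, 10, 100 and 1000 nM for 24 h. Lysates in RIPA with protease inhibitors, 20-30 µg protein by SDS-PAGE, PARP1 immunoblot with β-tubulin loading control; PARP1/β-tubulin ratio normalized to DMSO control set at 100.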

Test [8] has the same target. Description: Protac activity at CRBN/PARP1 in human MDA-MB-436 cells assessed as induction of PARP1 degradation at 10 nM incubated for 24 hrs by Western blot analysis relative to control. The class given is cell-based. The method, boiled down: as §3
Test [9] shares this target. Description: Protac activity at CRBN/PARP1 in human MDA-MB-436 cells assessed as induction of PARP1 degradation at 100 nM incubated for 24 hrs by Western blot analysis relative to control. The class given is cell-based. The method, boiled down:
as §3

Active and inactive are the calls of the source. No cut-off for these calls is given here.

Sequence of von Hippel-Lindau disease tumor suppressor/Poly [ADP-ribose] polymerase 1 (Homo sapiens) (P09874 whole entry, looked up): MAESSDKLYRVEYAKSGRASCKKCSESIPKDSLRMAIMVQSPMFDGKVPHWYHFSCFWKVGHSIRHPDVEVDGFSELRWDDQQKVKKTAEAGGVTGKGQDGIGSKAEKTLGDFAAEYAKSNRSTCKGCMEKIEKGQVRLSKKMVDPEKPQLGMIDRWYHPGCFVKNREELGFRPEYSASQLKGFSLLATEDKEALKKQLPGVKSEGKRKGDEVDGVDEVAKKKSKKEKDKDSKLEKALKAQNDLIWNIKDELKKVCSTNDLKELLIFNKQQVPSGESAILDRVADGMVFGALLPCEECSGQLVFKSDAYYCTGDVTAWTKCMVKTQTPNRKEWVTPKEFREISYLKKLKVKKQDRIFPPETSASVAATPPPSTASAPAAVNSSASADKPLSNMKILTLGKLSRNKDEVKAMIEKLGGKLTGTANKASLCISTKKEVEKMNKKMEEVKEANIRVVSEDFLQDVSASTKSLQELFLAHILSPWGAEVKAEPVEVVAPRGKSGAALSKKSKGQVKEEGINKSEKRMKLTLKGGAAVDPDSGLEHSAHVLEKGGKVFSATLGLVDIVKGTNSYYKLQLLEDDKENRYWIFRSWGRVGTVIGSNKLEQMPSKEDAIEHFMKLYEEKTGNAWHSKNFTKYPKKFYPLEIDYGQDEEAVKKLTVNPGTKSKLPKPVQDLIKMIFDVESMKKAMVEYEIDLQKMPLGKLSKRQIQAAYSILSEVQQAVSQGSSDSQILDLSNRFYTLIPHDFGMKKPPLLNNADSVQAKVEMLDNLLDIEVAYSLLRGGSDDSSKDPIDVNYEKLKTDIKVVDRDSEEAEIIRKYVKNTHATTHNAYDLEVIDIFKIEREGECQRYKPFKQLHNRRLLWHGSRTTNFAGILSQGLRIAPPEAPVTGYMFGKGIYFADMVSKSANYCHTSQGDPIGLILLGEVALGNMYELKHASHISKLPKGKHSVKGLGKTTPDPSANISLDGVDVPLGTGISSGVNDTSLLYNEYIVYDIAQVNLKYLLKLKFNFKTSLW
Sequence of von Hippel-Lindau disease tumor suppressor/Poly [ADP-ribose] polymerase 1 (Homo sapiens) (P40337 whole entry, looked up): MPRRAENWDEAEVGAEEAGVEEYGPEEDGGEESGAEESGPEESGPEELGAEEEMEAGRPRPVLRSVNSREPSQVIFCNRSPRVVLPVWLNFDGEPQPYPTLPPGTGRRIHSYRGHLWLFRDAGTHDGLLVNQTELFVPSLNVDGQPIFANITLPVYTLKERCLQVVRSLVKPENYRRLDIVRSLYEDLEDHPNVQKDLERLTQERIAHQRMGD
T1 sequence (P09874 2-1014 limits assumed): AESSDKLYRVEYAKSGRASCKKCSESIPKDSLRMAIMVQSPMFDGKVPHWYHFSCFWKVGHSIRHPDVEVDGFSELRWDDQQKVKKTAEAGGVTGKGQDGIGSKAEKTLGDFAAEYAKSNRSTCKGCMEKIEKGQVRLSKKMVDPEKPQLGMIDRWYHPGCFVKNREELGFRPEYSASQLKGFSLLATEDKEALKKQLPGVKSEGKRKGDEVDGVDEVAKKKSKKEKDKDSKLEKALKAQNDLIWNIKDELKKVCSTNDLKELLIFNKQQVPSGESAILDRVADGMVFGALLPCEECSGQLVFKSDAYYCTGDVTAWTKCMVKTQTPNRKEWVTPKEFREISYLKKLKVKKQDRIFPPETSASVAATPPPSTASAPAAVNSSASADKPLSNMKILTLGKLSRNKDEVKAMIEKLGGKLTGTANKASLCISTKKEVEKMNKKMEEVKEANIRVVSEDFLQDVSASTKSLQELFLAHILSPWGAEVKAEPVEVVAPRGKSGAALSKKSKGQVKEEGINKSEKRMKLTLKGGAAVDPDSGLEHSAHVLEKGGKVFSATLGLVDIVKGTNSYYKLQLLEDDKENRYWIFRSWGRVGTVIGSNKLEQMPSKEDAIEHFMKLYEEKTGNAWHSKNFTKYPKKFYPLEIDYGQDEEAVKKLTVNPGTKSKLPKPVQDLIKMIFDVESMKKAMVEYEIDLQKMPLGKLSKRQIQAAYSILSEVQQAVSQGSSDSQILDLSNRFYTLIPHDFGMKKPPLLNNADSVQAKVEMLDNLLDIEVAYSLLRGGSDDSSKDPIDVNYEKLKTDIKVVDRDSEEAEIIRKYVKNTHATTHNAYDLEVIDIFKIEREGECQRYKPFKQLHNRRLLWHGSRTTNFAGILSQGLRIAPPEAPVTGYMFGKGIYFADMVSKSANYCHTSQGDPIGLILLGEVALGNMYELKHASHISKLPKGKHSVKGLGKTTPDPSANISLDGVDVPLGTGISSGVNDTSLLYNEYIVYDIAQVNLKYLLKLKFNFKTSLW
T1 sequence (Q96SW2 whole entry partner): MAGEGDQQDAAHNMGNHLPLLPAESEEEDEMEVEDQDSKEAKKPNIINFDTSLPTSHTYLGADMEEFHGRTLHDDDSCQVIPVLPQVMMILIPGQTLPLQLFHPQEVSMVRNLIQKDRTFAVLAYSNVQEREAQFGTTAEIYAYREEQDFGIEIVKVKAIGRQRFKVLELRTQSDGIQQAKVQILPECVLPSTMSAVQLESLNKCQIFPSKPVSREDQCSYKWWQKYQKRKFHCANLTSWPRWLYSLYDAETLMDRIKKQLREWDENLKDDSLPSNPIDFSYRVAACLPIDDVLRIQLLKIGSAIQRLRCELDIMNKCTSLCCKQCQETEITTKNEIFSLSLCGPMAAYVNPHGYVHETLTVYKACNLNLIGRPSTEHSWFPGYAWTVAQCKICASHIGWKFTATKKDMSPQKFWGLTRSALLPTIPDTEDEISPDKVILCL
Sequence of Poly [ADP-ribose] polymerase 1 (P09874 whole entry): as the sequence (P09874 whole entry, looked up) above

Usually IC50 stands for the concentration that gives 50% inhibition. For the molecule `O=C(CCCCCNC(=O)CNc1cccc2c1C(=O)N(C1CCC(=O)NC1=O)C2=O)NCCCCCC(=O)N1CCN(C(=O)c2cc(Cc3n[nH]c(=O)c4ccccc34)ccc2F)CC1` (centres undefined), the IC50 with CAPAN-1 stood at 2200 nM; with MDA-MB-436, 1700 nM.
Taken in the same sequence, the figures for `O=C(CCCCCCCCCCCC(=O)N1CCN(C(=O)c2cc(Cc3n[nH]c(=O)c4ccccc34)ccc2F)CC1)NCCNc1cccc2c1C(=O)N(C1CCC(=O)NC1=O)C2=O` (centres undefined) were 87 nM and 21 nM.
For `O=C(CCCCCNC(=O)COc1cccc2c1C(=O)N(C1CCC(=O)NC1=O)C2=O)NCCCCCC(=O)N1CCN(C(=O)c2cc(Cc3n[nH]c(=O)c4ccccc34)ccc2F)CC1` (centres undefined), the values for the IC50 in the test on CAPAN-1 and with MDA-MB-436 were 1500 nM and 950 nM, respectively.
Taken in the same sequence, the figures for `O=C(CCCCCCCCCC(=O)N1CCN(C(=O)c2cc(Cc3n[nH]c(=O)c4ccccc34)ccc2F)CC1)NCCNc1cccc2c1C(=O)N(C1CCC(=O)NC1=O)C2=O` (centres undefined) were 264 nM and 29 nM.
Turning to `Cc1ncsc1-c1ccc(CNC(=O)[C@@H]2C[C@@H](O)CN2C(=O)[C@@H](NC(=O)CCCNC(=O)CCCCCCCCCCC(=O)N2CCN(C(=O)c3cc(Cc4n[nH]c(=O)c5ccccc45)ccc3F)CC2)C(C)(C)C)cc1`, the result in [1] was inactive. In addition, the IC50 stood at 870 nM with CAPAN-1 and 680 nM in the test on MDA-MB-436.
With `O=C(CCCCCCCCCCCCC(=O)N1CCN(C(=O)c2cc(Cc3n[nH]c(=O)c4ccccc34)ccc2F)CC1)NCCNc1cccc2c1C(=O)N(C1CCC(=O)NC1=O)C2=O` (centres undefined), the IC50 in the test on CAPAN-1 amounted to 118 nM; in the test with MDA-MB-436 it was 25 nM.
Turning to `O=C(CCCNC(=O)COc1cccc2c1C(=O)N(C1CCC(=O)NC1=O)C2=O)NCCCCCC(=O)N1CCN(C(=O)c2cc(Cc3n[nH]c(=O)c4ccccc34)ccc2F)CC1` (centres undefined), the IC50 with CAPAN-1 is 3100 nM; with MDA-MB-436 it was 1200 nM.
Taken in the same sequence, the figures for `O=C(CCCCCNC(=O)COc1cccc2c1C(=O)N(C1CCC(=O)NC1=O)C2=O)NCCCC(=O)N1CCN(C(=O)c2cc(Cc3n[nH]c(=O)c4ccccc34)ccc2F)CC1` (centres undefined) were 8700 nM and 1900 nM.
Taken in the same sequence, the figures for `O=C(CCCCCCCCCCC(=O)N1CCN(C(=O)c2cc(Cc3n[nH]c(=O)c4ccccc34)ccc2F)CC1)NCCOCCOCCNc1cccc2c1C(=O)N(C1CCC(=O)NC1=O)C2=O` (centres undefined) were 134 nM and 64 nM.
The matching figures for `O=C(CCCNC(=O)COc1cccc2c1C(=O)N(C1CCC(=O)NC1=O)C2=O)NCCCC(=O)N1CCN(C(=O)c2cc(Cc3n[nH]c(=O)c4ccccc34)ccc2F)CC1` (centres undefined): more than 10000 nM and 5300 nM.
For the molecule `O=C(CCCCCCCCCCC(=O)N1CCN(C(=O)c2cc(Cc3n[nH]c(=O)c4ccccc34)ccc2F)CC1)NCCCOCCOCCOCCCNc1cccc2c1C(=O)N(C1CCC(=O)NC1=O)C2=O` (centres undefined), the IC50 came out at 154 nM in the test on CAPAN-1 and 65 nM in the test on MDA-MB-436.
`O=C(CCCCCCCCCCC(=O)N1CCN(C(=O)c2cc(Cc3n[nH]c(=O)c4ccccc34)ccc2F)CC1)NCCCCCCNc1cccc2c1C(=O)N(C1CCC(=O)NC1=O)C2=O` (centres undefined): the IC50 was 110 nM with CAPAN-1 and 42 nM with MDA-MB-436.
Taken in the same sequence, the figures for `O=C(CCCCCCCCCCC(=O)N1CCN(C(=O)c2cc(Cc3n[nH]c(=O)c4ccccc34)ccc2F)CC1)NCCNc1cccc2c1CN(C1CCC(=O)NC1=O)C2=O` (centres undefined) were 194 nM and 92 nM.
Taken in the same sequence, the figures for `O=C(COc1cccc2c1C(=O)N(C1CCC(=O)NC1=O)C2=O)NCCCC(=O)N1CCN(C(=O)c2cc(Cc3n[nH]c(=O)c4ccccc34)ccc2F)CC1` (centres undefined) were more than 10000 nM and more than 10000 nM.
Taken in the same sequence, the figures for `O=C(CCCCC(=O)N1CCN(C(=O)c2cc(Cc3n[nH]c(=O)c4ccccc34)ccc2F)CC1)NCCNc1cccc2c1C(=O)N(C1CCC(=O)NC1=O)C2=O` (centres undefined) were more than 10000 nM and more than 10000 nM.
Take `O=C(CCCCCCCCCCC(=O)N1CCN(C(=O)c2cc(Cc3n[nH]c(=O)c4ccccc34)ccc2F)CC1)NCCOCCNc1cccc2c1C(=O)N(C1CCC(=O)NC1=O)C2=O` (centres undefined): the figures for the 50% inhibitory concentration (IC50) with CAPAN-1 and with MDA-MB-436 were 120 nM and 47 nM, respectively.
For `Cc1ncsc1-c1ccc(CNC(=O)[C@@H]2C[C@@H](O)CN2C(=O)[C@@H](NC(=O)CCCCCNC(=O)CCCCCCCCCCC(=O)N2CCN(C(=O)c3cc(Cc4n[nH]c(=O)c5ccccc45)ccc3F)CC2)C(C)(C)C)cc1`, the outcome in test [1] was inactive. The half-inhibitory concentration (IC50) with CAPAN-1 stood at 170 nM; with MDA-MB-436 it was 120 nM.
The matching figures for `Cc1ncsc1-c1ccc(CNC(=O)[C@@H]2C[C@@H](O)CN2C(=O)[C@@H](NC(=O)CNC(=O)CCCCCCCCCCC(=O)N2CCN(C(=O)c3cc(Cc4n[nH]c(=O)c5ccccc45)ccc3F)CC2)C(C)(C)C)cc1`: “inactive”, 1600 nM and 1200 nM.
Taken in the same sequence, the figures for `Cc1ncsc1-c1ccc(CNC(=O)[C@@H]2C[C@@H](O)CN2C(=O)[C@@H](NC(=O)CCCCCCCCCCC(=O)N2CCN(C(=O)c3cc(Cc4n[nH]c(=O)c5ccccc45)ccc3F)CC2)C(C)(C)C)cc1` were “inactive”, 87 nM and 54 nM.
Consider `O=C(CCCCCCCCC(=O)N1CCN(C(=O)c2cc(Cc3n[nH]c(=O)c4ccccc34)ccc2F)CC1)NCCNc1cccc2c1C(=O)N(C1CCC(=O)NC1=O)C2=O` (centres undefined), for which the figures for the IC50 in the test on CAPAN-1 and with MDA-MB-436 were 495 nM and 123 nM, respectively.
The matching figures for `O=C(CCCCCCC(=O)N1CCN(C(=O)c2cc(Cc3n[nH]c(=O)c4ccccc34)ccc2F)CC1)NCCNc1cccc2c1C(=O)N(C1CCC(=O)NC1=O)C2=O` (centres undefined): 4100 nM and 830 nM.
`CN1C(=O)CCC(N2C(=O)c3cccc(NCCNC(=O)CCCCCCCCCCC(=O)N4CCN(C(=O)c5cc(Cc6n[nH]c(=O)c7ccccc67)ccc5F)CC4)c3C2=O)C1=O` (centres undefined): the IC50 in [2] was found to be 2.64 nM. Moreover, the result in [3] and in [4] was inactive.
Turning to `CN(CCOCCOCCOCCOCCOCCOCCNc1cccc2c1C(=O)N(C1CCC(=O)NC1=O)C2=O)Cc1ccc(-c2[nH]c3cc(F)cc4c3c2CCNC4=O)cc1` (centres undefined), the outcome in [5] and in test [6] was Active. The IC50 in the test on CAPAN-1 stood at 950 nM; in the test with MDA-MB-436 it was 710 nM.
In the case of `O=C(CCCNC(=O)CNc1cccc2c1C(=O)N(C1CCC(=O)NC1=O)C2=O)NCCCCCC(=O)N1CCN(C(=O)c2cc(Cc3n[nH]c(=O)c4ccccc34)ccc2F)CC1` (centres undefined), the half-maximal inhibitory concentration (IC50) was 7100 nM with CAPAN-1 and 2200 nM with MDA-MB-436.
The matching figures for `O=C(COc1cccc2c1C(=O)N(C1CCC(=O)NC1=O)C2=O)NCCCCCC(=O)N1CCN(C(=O)c2cc(Cc3n[nH]c(=O)c4ccccc34)ccc2F)CC1` (centres undefined): more than 10000 nM and 9400 nM.
Consider `O=C(CCCCCCCCCCC(=O)N1CCN(C(=O)c2cc(Cc3n[nH]c(=O)c4ccccc34)ccc2F)CC1)NCCCCNc1cccc2c1C(=O)N(C1CCC(=O)NC1=O)C2=O` (centres undefined), for which the Activity stood at 45% in [7], 70% in [8] and 90.5% in test [9]. Besides, the IC50 worked out at 131 nM in the test with CAPAN-1 and 39 nM with MDA-MB-436.
Turning to `O=C(CCCCCCCCCCC(=O)N1CCN(C(=O)c2cc(Cc3n[nH]c(=O)c4ccccc34)ccc2F)CC1)NCCNc1ccc2c(c1)C(=O)N(C1CCC(=O)NC1=O)C2=O` (centres undefined), the results for the IC50 in the test with CAPAN-1 and in the test on MDA-MB-436 were 159 nM and 35 nM, respectively.
